According to ChEMBL document CHEMBL5096186, “Design, Synthesis, and Biological Evaluation of Novel Pyrimido[4,5-b]indole Derivatives Against Gram-Negative Multidrug-Resistant Pathogens” (J Med Chem, 2021):
In brackets after ≈: the same amount, converted by molar mass.

Columns and labels:
Escherichia coli [1] = experiment: Antibacterial activity against ESBL-producing multidrug resistant Escherichia coli assessed as reduction in bacterial growth incubated for 18 to 20 hrs by CLSI based microdilution method; format: functional; conditions: time 18-20 hrs
Outline: (§1)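 Broth microdilution per CLSI. Compounds dissolved in DMSO (levofloxacin and meropenem in water) as 64 μg/mL stock, then serial twofold dilutions in broth giving 64 to 0.008 μg/mL. […] Clinical isolates tested as several strains per group; racemic GP-1 served as positive control; values given as MIC ranges.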

[2] = AUC (0 to infinity) in Sprague-Dawley rat at 4 mg/kg, iv measured upto 24 hrs by LC-MS/MS analysis; format: ADME, organism-based; parameters: time < 24 hrs, dose 4 mg/kg, route iv; conditions: in vivo
Outline: (§2)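 Male Sprague-Dawley rats, n = 3 per group, single intravenous dose. For 4 mg/kg: 180–280 g rats, vehicle 5% DMSO + 5% EtOH + 40% PEG300 + 50% saline, blood from the retrobulbar vein at 0.05–24 h. For 5 and 20 mg/kg: 180–300 g rats, vehicle 5% DMSO + 5% solutol + 90% saline, sampled at 0.083–24 h. Plasma quantified by LC/MS/MS. Parameters from mean plasma concentration by noncompartmental analysis; values are mean ± standard deviation.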

[3] = Cytotoxicity against human HEK293 cells assessed as cell viability measured for 48 hrs by CCK-8 assay; format: toxicity, cell-based
Outline: (§3)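 Cells seeded at 1 × 10⁴ per well and grown for 48 h. Then exposed to test articles at 1–200 μM for another 48 h (n = 6). Viability by CCK-8 added for 2 h, absorbance read at 450 nm. CC50 calculated and reported as the mean.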

Escherichia coli [4] = experiment: Antibacterial activity against multidrug resistant wild type Escherichia coli ATCC BAA-2340 assessed as reduction in bacterial growth incubated for 18 to 20 hrs by CLSI based microdilution method; format: functional; conditions: time 18-20 hrs; outline: as §1
Escherichia coli [5] = experiment: Antibacterial activity against multidrug resistant wild type Escherichia coli NCTC 13353 assessed as reduction in bacterial growth incubated for 18 to 20 hrs by CLSI based microdilution method; format: functional; conditions: time 18-20 hrs; outline: as §1
[6] = target: Voltage-gated inwardly rectifying potassium channel KCNH2 (Homo sapiens, UniProt Q12809); experiment: Inhibition of hERG potassium channel assessed as […] at -80 mV holding potential incubated for 120 seconds by whole cell-automated voltage clamp analysis assay; format: toxicity
Voltage-gated inwardly rectifying potassium channel KCNH2, sequence (Q12809 whole entry): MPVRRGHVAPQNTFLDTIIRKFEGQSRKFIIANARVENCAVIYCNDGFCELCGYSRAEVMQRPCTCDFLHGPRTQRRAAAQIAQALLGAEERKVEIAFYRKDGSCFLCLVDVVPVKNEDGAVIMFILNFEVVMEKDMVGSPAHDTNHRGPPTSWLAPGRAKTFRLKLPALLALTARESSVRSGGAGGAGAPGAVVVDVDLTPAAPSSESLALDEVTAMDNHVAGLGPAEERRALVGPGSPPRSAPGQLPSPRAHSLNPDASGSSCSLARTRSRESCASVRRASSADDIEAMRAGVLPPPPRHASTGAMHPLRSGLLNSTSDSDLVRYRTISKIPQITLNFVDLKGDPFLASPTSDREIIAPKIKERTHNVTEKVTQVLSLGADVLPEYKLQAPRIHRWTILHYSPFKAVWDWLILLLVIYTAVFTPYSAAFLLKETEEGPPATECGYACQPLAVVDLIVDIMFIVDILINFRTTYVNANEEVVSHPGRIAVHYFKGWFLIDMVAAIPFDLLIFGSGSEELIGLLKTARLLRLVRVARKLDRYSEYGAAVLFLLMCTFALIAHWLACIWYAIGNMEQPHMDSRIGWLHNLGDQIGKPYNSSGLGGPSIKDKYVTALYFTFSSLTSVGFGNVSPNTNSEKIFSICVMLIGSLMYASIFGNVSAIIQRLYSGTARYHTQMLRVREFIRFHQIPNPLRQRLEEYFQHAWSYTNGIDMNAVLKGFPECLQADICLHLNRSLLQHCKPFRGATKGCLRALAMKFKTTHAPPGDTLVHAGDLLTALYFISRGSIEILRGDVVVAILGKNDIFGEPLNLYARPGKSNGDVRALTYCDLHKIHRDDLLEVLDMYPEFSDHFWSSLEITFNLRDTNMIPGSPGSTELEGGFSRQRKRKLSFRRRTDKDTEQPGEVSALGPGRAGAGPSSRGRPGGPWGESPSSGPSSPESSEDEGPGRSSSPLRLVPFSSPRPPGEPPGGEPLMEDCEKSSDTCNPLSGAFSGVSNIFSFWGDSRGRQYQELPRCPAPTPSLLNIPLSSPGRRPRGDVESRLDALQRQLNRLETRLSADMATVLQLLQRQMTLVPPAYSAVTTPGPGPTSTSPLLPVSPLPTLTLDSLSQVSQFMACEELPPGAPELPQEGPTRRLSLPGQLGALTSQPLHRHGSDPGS
Outline: (§4)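 Automated whole-cell patch clamp, holding potential −80 mV. Voltage protocol applied every 20 s. Baseline set with external solution containing 0.1% DMSO and stabilised 3 min. Compound applied until steady state, at least 3 min, then washout. Maximum tested concentration 40 μM, or 3 μM for cisapride as positive control.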

[7] = system: Staphylococcus epidermidis; experiment: Antibacterial activity against methicillin-sensitive Staphylococcus epidermidis strains 15 1 to 4 assessed as reduction in bacterial growth incubated for 18 to 20 hrs by CLSI based microdilution method; format: functional; conditions: time 18-20 hrs; outline: as §1
Klebsiella pneumoniae [8] = experiment: Antibacterial activity agains wild type Klebsiella pneumoniae ATCC BAA-2470 assessed as reduction in bacterial growth incubated for 18 to 20 hrs by CLSI based microdilution method; format: functional; conditions: time 18-20 hrs; outline: as §1
Escherichia coli [9] = experiment: Antibacterial activity against ESBL-producing Escherichia coli ATCC 35218 strains 15 1 to 3 assessed as reduction in bacterial growth incubated for 18 to 20 hrs by CLSI based microdilution method; format: functional; conditions: time 18-20 hrs
Outline: (§5)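 CLSI broth microdilution. Compounds in DMSO (levofloxacin and meropenem in water), serial twofold dilutions in broth, 64 to 0.008 μg/mL. […] Results reported as MIC ranges across strains.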

[10] = Drug metabolism in Spargue-Dawley rat liver microsomes assessed as formation of M5 metabolite incubated upto 60 mins by UHPLC-MS/MS analysis; format: ADME, Microsome; conditions: 1 h
Outline: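 Male SD rat liver microsomes at 1 mg protein/mL with 2 mM NADP and 5 mM MgCl₂ in 100 mM potassium phosphate, pH 7.4. Compound preincubated 5 min at 37 °C. Samples at 0, 30 and 60 min quenched with cold acetonitrile containing 0.1% formic acid, then analysed by UHPLC-MS/MS. Relative peak areas from extracted ion chromatograms at 60 min.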

[11] = Metabolic stability in human liver microsome assessed as metabolic bioavailability at 0.1 uM in presence of NADPH incubated upto 60 mins by LC-MS/MS analysis; format: ADME; conditions: liver microsomes
Outline: (§6)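 Compound at 0.1 μM final, in 0.01% DMSO with 0.005% BSA. Incubated with rat or human liver microsomes at 0.33 mg/mL in 0.1 M Tris-HCl, pH 7.4, with 5 mM MgCl₂ and 1 mM NADPH, at 37 °C. Samples at 0, 7, 17, 30 and 60 min quenched with cold methanol and analysed by LC-MS/MS. Half-life, Cl_int and MF% derived as previously described.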

[12] = Volume of distribution at the steady state in Sprague-Dawley rat at 4 mg/kg, iv measured upto 24 hrs by LC-MS/MS analysis; format: ADME, organism-based; conditions: in vivo, read-out: Vdss; outline: as §2
[13] = Clearance in Sprague-Dawley rat at 4 mg/kg, iv measured upto 24 hrs by LC-MS/MS analysis; format: ADME, organism-based; conditions: in vivo; outline: as §2
[14] = Metabolic stability in rat liver microsome assessed as elimination half life at 0.1 uM in presence of NADPH incubated upto 60 mins by LC-MS/MS analysis; format: ADME; conditions: liver microsomes, read-out: beta t1/2; outline: as §6
[15] = Cytotoxicity against human L02 cells assessed as cell viability measured for 48 hrs by CCK-8 assay; format: toxicity, cell-based; outline: as §3
Klebsiella pneumoniae [16] = experiment: Antibacterial activity agains wild type Klebsiella pneumoniae ATCC BAA-1705 assessed as reduction in bacterial growth incubated for 18 to 20 hrs by CLSI based microdilution method; format: functional; conditions: time 18-20 hrs; outline: as §5
[17] = Metabolic stability in rat liver microsome assessed as intrinsic clearance at 0.1 uM in presence of NADPH incubated upto 60 mins by LC-MS/MS analysis; format: ADME; conditions: microsomes, 1 h; outline: as §6
[18] = target: hERG (KCNH2) potassium channel (Homo sapiens, UniProt Q12809); experiment: Inhibition of hERG potassium channel assessed as maximum inhibition rate at 40 uM at -80 mV holding potential incubated for 120 seconds by whole cell-automated voltage clamp analysis assay relative to control; format: toxicity; conditions: time 120 sec; outline: as §4
hERG (KCNH2) potassium channel, sequence (Q12809 whole entry): as above

Pseudomonas aeruginosa [19] = experiment: Antibacterial activity against wild type Pseudomonas aeruginosa ATCC 27853 assessed as reduction in bacterial growth incubated for 18 to 20 hrs by CLSI based microdilution method; format: functional; conditions: time 18-20 hrs; outline: as §5
[20] = Metabolic stability in rat liver microsome assessed as metabolic bioavailability at 0.1 uM in presence of NADPH incubated upto 60 mins by LC-MS/MS analysis; format: ADME; conditions: liver microsomes; outline: as §6
Acinetobacter baumannii [21] = experiment: Antibacterial activity against wild type Acinetobacter baumannii NCTC 13304 assessed as reduction in bacterial growth incubated for 18 to 20 hrs by CLSI based microdilution method; format: functional; conditions: time 18-20 hrs; outline: as §1
[22] = Metabolic stability in human liver microsome assessed as elimination half life at 0.1 uM in presence of NADPH incubated upto 60 mins by LC-MS/MS analysis; format: ADME; conditions: liver microsomes, read-out: beta t1/2; outline: as §6
Escherichia coli [23] = experiment: Antibacterial activity against Escherichia coli ATCC 35218 strains 15 1 to 3 assessed as reduction in bacterial growth incubated for 18 to 20 hrs by CLSI based microdilution method; format: functional; conditions: time 18-20 hrs; outline: as §5
[24] = MRT in Sprague-Dawley rat at 4 mg/kg, iv measured upto 24 hrs by LC-MS/MS analysis; format: ADME, organism-based; conditions: in vivo; outline: as §2
Pseudomonas aeruginosa [25] = experiment: Antibacterial activity against multidrug resistant Pseudomonas aeruginosa strains 15 1 to 3 assessed as reduction in bacterial growth incubated for 18 to 20 hrs by CLSI based microdilution method; format: functional; conditions: time 18-20 hrs; outline: as §1
Acinetobacter baumannii [26] = experiment: Antibacterial activity agains OXA23-producing multidrug resistant Acinetobacter baumannii assessed as reduction in bacterial growth incubated for 18 to 20 hrs by CLSI based microdilution method; format: functional; conditions: time 18-20 hrs; outline: as §1
Pseudomonas aeruginosa [27] = experiment: Antibacterial activity against IMP4-producing multidrug resistant Pseudomonas aeruginosa assessed as reduction in bacterial growth incubated for 18 to 20 hrs by CLSI based microdilution method; format: functional; conditions: time 18-20 hrs; outline: as §1
[28] = Metabolic stability in human liver microsome assessed as intrinsic clearance at 0.1 uM in presence of NADPH incubated upto 60 mins by LC-MS/MS analysis; format: ADME; conditions: microsomes, 1 h; outline: as §6
Klebsiella pneumoniae [29] = experiment: Antibacterial activity against KPC2-producing multidrug resistant Klebsiella pneumoniae assessed as reduction in bacterial growth incubated for 18 to 20 hrs by CLSI based microdilution method; format: functional; conditions: time 18-20 hrs; outline: as §1
[30] = Elimination half life in Sprague-Dawley rat at 4 mg/kg, iv measured upto 24 hrs by LC-MS/MS analysis; format: ADME, organism-based; conditions: in vivo, read-out: beta t1/2 (converted); outline: as §2
Staphylococcus aureus [31] = experiment: Antibacterial activity against methicillin-sensitive Staphylococcus aureus strains 15 1 to 4 assessed as reduction in bacterial growth incubated for 18 to 20 hrs by CLSI based microdilution method; format: functional; conditions: time 18-20 hrs; outline: as §1
Staphylococcus aureus [32] = experiment: Antibacterial activity against methicillin-resistant Staphylococcus aureus strains 15 1 to 4 assessed as reduction in bacterial growth incubated for 18 to 20 hrs by CLSI based microdilution method; format: functional; conditions: time 18-20 hrs; outline: as §1

| Compound | MIC (Escherichia coli [1]) [µg/mL] | CC50 at 48 h [3] [µM] | MIC (Escherichia coli [4]) [µg/mL] | MIC (Escherichia coli [5]) [µg/mL] | IC50 [6] [µM] | MIC [7] [µg/mL] | MIC (Klebsiella pneumoniae [8]) [µg/mL] | MIC (Escherichia coli [9]) [µg/mL] | CC50 at 48 h [15] [µM] | MIC (Klebsiella pneumoniae [16]) [µg/mL] | inhibition at 2 min, 40 µM [18] [%] | MIC (Pseudomonas aeruginosa [19]) [µg/mL] | MIC (Acinetobacter baumannii [21]) [µg/mL] | MIC (Escherichia coli [23]) [µg/mL] | MIC (Pseudomonas aeruginosa [25]) [µg/mL] | MIC (Acinetobacter baumannii [26]) [µg/mL] | MIC (Pseudomonas aeruginosa [27]) [µg/mL] | MIC (Klebsiella pneumoniae [29]) [µg/mL] | MIC (Staphylococcus aureus [31]) [µg/mL] | further results |
| --- | --- | --- | --- | --- | --- | --- | --- | --- | --- | --- | --- | --- | --- | --- | --- | --- | --- | --- | --- | --- |
| CCC(CN)=C1CN(c2nc(Oc3cnc(C)nc3)nc3[nH]c4c(NC)cc(F)cc4c23)C1 | 0.25 (≈ 0.557 µM) | 17 | 0.25 (≈ 0.557 µM) | 0.125 (≈ 0.279 µM) | > 40 | < 0.008 | 1 (≈ 2.23 µM) | < 0.008 | 9.74 | 2 (≈ 4.46 µM) | 41.1 | 1 (≈ 2.23 µM) | 0.125 (≈ 0.279 µM) | < 0.008 | 0.5 (≈ 1.11 µM) | 0.125 (≈ 0.279 µM) | 2 (≈ 4.46 µM) | 1 (≈ 2.23 µM) | < 0.008 | AUC(0-inf) [2]: 776 ng·h/mL; Activity [10]: 72.85%; Fh at 1 h, 0.1 µM [11]: 57.8%; Vd [12]: 14.7 L/kg; clearance [13]: 86.7 mL/min/kg; half-life at 0.1 µM [14]: 0.472 h; CLH [17]: 74.3 mL/min/g; Fh at 1 h, 0.1 µM [20]: 37.4%; half-life at 0.1 µM [22]: 2.45 h; MRT [24]: 2.8 h; CLH [28]: 14.3 mL/min/g; half-life [30]: 3.7 h |
| CNc1cc(F)cc2c1[nH]c1nc(Oc3cnc(C)nc3)nc(N3CC4CCNC4C3)c12 (racemic) | 0.5 (≈ 1.15 µM) | 21.8 | 0.5 (≈ 1.15 µM) | 0.25 (≈ 0.575 µM) | 12.3 | < 0.008 | 1 (≈ 2.3 µM) | 0.25 (≈ 0.575 µM) | 24 | 4 (≈ 9.21 µM) | 70.5 | 4 (≈ 9.21 µM) | 0.25 (≈ 0.575 µM) | 0.06 (≈ 0.138 µM) | 0.5 (≈ 1.15 µM) | 0.5 (≈ 1.15 µM) | 16 (≈ 36.8 µM) | 2 (≈ 4.6 µM) | < 0.008 | MIC (Staphylococcus aureus [32]): 0.015 µg/mL (≈ 0.0345 µM) |
